Compound activity (PubChem)
The entries come from a sample that favours hits as a whole.
GSK3beta inhib = blocks human GSK3beta kinase activity. P49841. GST-GSK3beta kinase, ADP-Glo luminescence, 60 min; hits give low values. activity score (negative = inhibition), % at 10 µM. hit rate 0.038% among 300,000. AID 2097;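 active means more than half of replicate wells score below -50%, meaning over 50% inhibition versus plate controls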;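 further: 0% = median DMSO wells and -100% = median GW8510 positive control wells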
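test system = GST-tagged human GSK3beta kinase, cell-free | reagent = 25 µM ATP with peptide substrate | dosing = one dose of 10 µM per compound | schedule = 60 min reaction, RT | detection = luminescent ADP-Glo measurement of ADP formed | control set = DMSO neutral wells and GW8510 at 20 µM as positive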
CDK5 inh = inhibitors of human CDK5/p35 kinase | Recombinant CDK5/p35, ADP-Glo luminescence, 60 min | inhibition, % at 10 µM | hit rate 0.01% among 330,000 | AID 488839;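 active means highest replicate inhibition of at least 50% and at least 75% of replicates reaching 50%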;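 further: plate controls were DMSO neutral control for no effect and GW8510 at 10 µM for full effect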
DYRK1A inh = blocks rat Dyrk1A kinase activity | Q63470 | ADP-Glo luminescence, NFATc1 peptide | inhibition, % at 12.5 µM | hit rate 0.43% among 310,000 | AID 504441; in the data active means inhibition above about 50%;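 further: plate controls were vehicle with enzyme for no effect and no enzyme for full effect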
GSK3 alpha inh = human GSK-3 alpha kinase inhibition. AID 2650. hit rate 0.1% among 320,000. ADP-Glo luminescence, 60 min. P49840. inhibition, % at 10 µM;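 active means more than half of replicates show inhibition above 20%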;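 further: GST-tagged GSK-3 alpha with peptide substrate and 25 µM ATP; 0% = DMSO neutral wells and 100% = GW8510 positive control wells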
Target sequence (P49840 whole entry, looked up): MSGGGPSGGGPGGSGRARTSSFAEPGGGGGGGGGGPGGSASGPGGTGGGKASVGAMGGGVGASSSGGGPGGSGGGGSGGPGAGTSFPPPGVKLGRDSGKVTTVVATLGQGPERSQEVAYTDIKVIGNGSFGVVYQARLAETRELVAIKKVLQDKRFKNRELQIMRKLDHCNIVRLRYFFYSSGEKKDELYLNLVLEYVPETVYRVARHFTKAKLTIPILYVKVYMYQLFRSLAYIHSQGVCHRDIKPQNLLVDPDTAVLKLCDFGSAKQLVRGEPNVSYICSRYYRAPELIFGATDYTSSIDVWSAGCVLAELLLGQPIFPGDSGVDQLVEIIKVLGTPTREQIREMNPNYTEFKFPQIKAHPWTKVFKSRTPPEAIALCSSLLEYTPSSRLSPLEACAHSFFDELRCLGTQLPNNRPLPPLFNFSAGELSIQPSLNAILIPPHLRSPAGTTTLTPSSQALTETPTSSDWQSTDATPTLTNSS
STK33 kinase inh = human STK33 kinase inhibition; Q9BYT3; purified STK33, MBP phosphorylation, ADP-Glo luminescence; hit rate 0.073% among 320,000; inhibition, % at 10 µM;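 active means inhibition at or above 25%, using the most active replicate where run in duplicate; inactive means inhibition below 25%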
Dyrk1A artifact = interferes with ADP-Glo luciferase readout without Dyrk1A | shares compounds with DYRK1A inh | AID 588348 | ADP-Glo luciferase artifact assay, no Dyrk1A, luminescence | 1,300 tested, under 10 active | AC50, µM (series often up to 12 µM), without a hit: top-dose activity change, negative = inhibition;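 active means fitted half-maximal dose AC50 no more than ten times the top valid tested dose, with luminescence dropping as dose rises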
* hit, by the source's call; · = no result shown.

SMILES	GSK3beta inhib	CDK5 inh	DYRK1A inh	GSK3 alpha inh	STK33 kinase inh	Dyrk1A artifact
CCCC[n+]1ccc(-c2nc3ccc([N+](=O)[O-])cc3[nH]2)cc1	0	-1	83*	23	1	12%
O=C(O)c1ccc(/C=N/Nc2ccc(C(F)(F)F)cn2)cc1	-42	57*	54*	·	·	9%
O=C1CCCc2c1[nH]c1ccccc21	-1	0	29	0	2	·
O=C1[C@H]2[C@H](C=CC[C@H]2C(=O)N2CCOCC2)CCN1Cc1ccccc1	2	0	53*	-1	0	10%
Cc1ccc(C)c(S(=O)(=O)N2CCCOC2CNC(=O)C(=O)NCCCN2CCOCC2)c1 (stereo unspecified)	3	0	6	8	2	·
COc1cccc(-c2nnc3sc(C4CCCCC4)nn23)c1	-28	1	53*	20	-1	6%
Cc1ccc(-c2oc3ncnc(N)c3c2-c2ccc(C)cc2)cc1	27	-1	-2	-2	0	·
CCN1CCN(c2nc(Nc3cccc(C)c3)nc(N)c2[N+](=O)[O-])CC1	0	5	60*	12	3	8%
N#CCSc1nc(Nc2ccc3c(c2)OCO3)c2ccccc2n1	1	-1	60*	-1	0	7%
COc1ccc(Cl)c2sc(N(Cc3cccnc3)C(C)=O)nc12	2	-3	3	-1	-1	·
Fc1cccc(/C=N/Nc2ncnc3nc[nH]c23)c1	-44	31	73*	68*	0	1%
COCCCNc1nc(N)c([N+](=O)[O-])c(Nc2cc(OC)ccc2OC)n1	2	0	1	11	-1	·
COc1ccc(-c2nc(N)ncc2-c2ccccc2OC)c(O)c1	1	-3	51*	12	4	7%
CCCCCC1CC(CC(C)C(=O)Nc2nncs2)C(=O)O1 (stereo unspecified)	-2	0	57*	1	-3	9%
Cc1nc2ccc3[nH]snc3c2n1	-11	4	55*	15	5	7%
Cc1ccc(N2CN=c3s/c(=C\c4ccccn4)c(=O)n3C2)cc1	0	1	52*	-1	-1	6%
COc1ccc(C2C3=C(CC(C)(C)CC3=O)Nc3n[nH]c(C)c32)cc1 (stereo unspecified)	-33	0	3	41	2	·
COc1ccc(OCC(=O)N(C)Cc2ccccc2)cc1	-1	-1	1	1	-5	·
Cc1ccccc1NC1=C/C(=N\S(=O)(=O)c2ccc(C(=O)O)cc2)c2ccccc2C1=O	-13	3	62*	22	5	6%
Cc1ccnc(SCC(=O)NC2CCCCCC2)n1	-5	-1	-16	1	-1	·
CCCCCCCCN1[C@@H](CC(=O)OC)c2cc(C(F)(F)F)ccc2S1(=O)=O	-2	1	50*	-2	-1	6%
O=C1NC(=O)/C(=C\c2ccc(Br)o2)S1	1	-1	66*	6	-2	13%
CC(=O)n1ccnc1	-3	0	-6	1	-3	·
O=C(O)C1OC(Oc2c(-c3ccc(O)c(O)c3)oc3cc(O)cc(O)c3c2=O)C(O)C(O)C1O (stereo unspecified)	0	·	·	6	1	·
COC(=O)NNC(=O)COc1ccc(Cl)cc1	2	0	84*	1	-1	7%
SMILES	GSK3beta inhib	CDK5 inh	DYRK1A inh	GSK3 alpha inh	STK33 kinase inh	Dyrk1A artifact
O=C(CN1C(=O)NC2(CCCC2)C1=O)N1CCN(c2ccccc2O)CC1	0	-2	5	3	-1	·
CC(C)N(C(=O)CSc1nnc(NC(=O)Cc2cccs2)s1)C(C)C	1	-6	-1	-2	1	·
c1ccc(-c2csc3nnc(SCc4ccc5c(c4)OCO5)n23)cc1	-4	5	58*	9	3	7%
Cc1cc([N+](=O)[O-])nn1Cc1ccccc1F	2	0	51*	-3	0	12%
CN(C)/C=C(\C=O)c1ccc(Cl)cc1Cl	-1	0	-4	6	3	·
O=C(Nc1cccc2ncccc12)c1cc([N+](=O)[O-])ccc1Cl	-2	1	-4	0	0	·
Brc1ccc2[nH]c3c(c2c1)CCC3	-2	0	·	-2	1	·
O=C(O)CCC(=O)Nc1nc2nccc(-c3ccccc3)n2n1	-1	1	3	·	-2	·
O=c1cc(-c2ccccc2)oc2cc(O)c(O)c(O)c12	·	12	57*	·	·	10%
O=C1CC(c2ccc(S(=O)(=O)NCc3ccncc3)cc2)CN1 (stereo unspecified)	-3	2	1	1	-1	·
COc1ccc(CC(=O)Nc2nc(C)cs2)cc1OC	·	-1	-11	-2	-2	·
COc1cccc(/C=C2\Oc3ccc(O)cc3C2=O)c1O	-2	2	50*	9	7	-2%
CCC(=O)Nc1c(C#N)c2nc3ccccc3nc2n1C1CCCCC1	-11	5	44	10	-2	·
CC(C)CN1CCC(CNC(=O)CCc2nnc(Cc3c[nH]c4ccccc34)o2)CC1	0	-1	5	-4	0	·
CC(C)(C)[C@@H]1C=C(C(=O)N2CCN(Cc3ccccc3)CC2)O[C@H](OCc2ccc(CO)cc2)C1	9	1	3	-3	-1	·
O=C1C=CC(O)(c2cc(=O)c3c(O)cc(O)cc3o2)C=C1	-1	19	51*	26	38*	8%
O=C(NCc1n[nH]c(=S)n1-c1ccc([N+](=O)[O-])cc1)c1ccc(S(=O)(=O)N2CCOCC2)cc1	1	-1	-3	-1	0	·
C=CCNc1nc(N)c([N+](=O)[O-])c(NCCO)n1	-18	4	-1	-3	-1	·
COc1cccc(NC(=O)c2sc(NC(=O)c3ccncc3)nc2C)c1	-5	0	54*	-3	4	8%
Cc1nnc(SCCn2c(N3CCC(Cc4ccccc4)CC3)nc3c2c(=O)[nH]c(=O)n3C)s1	1	·	·	0	-2	·
CC1(C)Nc2ccc(O)cc2-c2c1ssc2=S	-37	0	52*	36	1	9%
O=C(OCc1nnc(-c2ccccc2)o1)c1ccc2c(c1)OCO2	1	-1	3	-4	0	·
COc1cccc(Nc2nc(NCCO)c3ccccc3n2)c1	-1	1	52*	·	7	2%
Nc1nc(Nc2ccccc2)nc2ccccc12	-9	6	56*	9	7	4%
S=c1[nH]c2ccccc2n1CCc1ccncc1	·	0	30	·	·	·
CC12CCC(C(=O)Nc3nc4ccc(Br)cc4s3)(OC1=O)C2(C)C (stereo unspecified)	0	0	82*	-1	0	7%
Oc1ccc(-c2csc(NCc3ccco3)n2)cc1	-1	0	52*	5	1	6%
NNc1nccc(Nc2ccccc2C(=O)O)n1	-60*	-2	84*	69*	20	9%
O=C(NCc1cccnc1)C1CCN(S(=O)(=O)c2cc([N+](=O)[O-])ccc2Cl)CC1	·	-1	4	-1	0	·
COC(=O)c1cc(NC(=O)Nc2cccc(Cl)c2)ccc1Cl	-2	0	53*	0	0	10%
